# Reference: BindingDB's records for PubMed 36760746 (n/a, 2023)
# Target: Induced myeloid leukemia cell differentiation protein Mcl-1 (Homo sapiens, UniProt Q07820)
# Assay: Inhibition of FITC-labelled BAK BH3 peptide to 6His-MBP tagged recombinant human MCL-1 (172 to 327 residues) expressed in Escherichia coli assessed as inhibition constant by fluorescence polarization competition assay
# Summary of the method: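 Fluorescence polarization competition: compounds titrated into a mixture of MCL-1 (residues 172–327) and FITC-labelled BAK BH3 peptide. Displacement of the peptide was followed by the change in polarization, and Ki was derived from the competition titration.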
# Sequence of Induced myeloid leukemia cell differentiation protein Mcl-1 (Q07820 whole entry, the tested form may be a part): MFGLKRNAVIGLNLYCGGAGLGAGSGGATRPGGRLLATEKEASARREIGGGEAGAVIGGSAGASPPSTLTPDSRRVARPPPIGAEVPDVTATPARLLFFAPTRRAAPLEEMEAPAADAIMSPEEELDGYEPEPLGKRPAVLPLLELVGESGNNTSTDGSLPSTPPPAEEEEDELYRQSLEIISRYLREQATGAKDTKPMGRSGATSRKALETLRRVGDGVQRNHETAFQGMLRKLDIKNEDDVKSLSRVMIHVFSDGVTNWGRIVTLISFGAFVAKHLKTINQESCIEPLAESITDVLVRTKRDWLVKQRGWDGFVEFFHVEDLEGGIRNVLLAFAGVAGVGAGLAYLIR
row,SMILES,Ki [µM]
1,CC(C)CN(c1cccc(C(=O)O)c1)S(=O)(=O)c1ccc(F)cc1 [3-(4-fluoro-N-isobutylphenyl-sulfonamido) benzoic acid],> 500
2,CC(C)CN(c1ccc(C(=O)O)cc1)S(=O)(=O)c1ccc(F)cc1 [4-(4-fluoro-N-isobutylphenyl-sulfonamido) benzoic acid],> 500
3,CC(C)CN(c1cccc(C(=O)O)c1)S(=O)(=O)c1ccccc1 [3-(N-isobutylphenyl-sulfonamido) benzoic acid],> 500
4,"CC(C)CN(c1cccc(C(=O)O)c1)S(=O)(=O)c1ccc(-c2ccccc2)cc1 [3-(N-isobutyl-[1,1'-biphenyl]-4-ylsulfonamido) benzoic acid]",> 500
5,CC(C)CN(c1ccc(C(=O)O)cc1)S(=O)(=O)c1ccccc1 [4-(N-isobutylphenyl-sulfonamido) benzoic acid],> 500
6,CC(C)CN(c1ccc(C(=O)O)cc1)S(=O)(=O)c1ccc2ccccc2c1 [4-(N-isobutylnaphthalene-2-sulfonamido) benzoic acid],> 500
